Measured values as given in ChEMBL document CHEMBL4715806, “Asymmetric Hydroboration Approach to the Scalable Synthesis of ((1R,3S)-1-Amino-3-((R)-6-hexyl-5,6,7,8-tetrahydronaphthalen-2-yl)cyclopentyl)methanol (BMS-986104) as a Potent S1P Receptor Modulator” (J Med Chem, 2016).
One block for each compound: values may come before it. Activity calls are given as the source filed them. No cut-off for these calls is given here.

What was measured:
[1] = biological target: Sphingosine 1-phosphate receptor 1 (Homo sapiens, UniProt P21453); assay: Agonist activity at human S1P1 in HLE cell membranes incubated for 45 mins by scintillation counting based [35S]GTP-gamma-S binding assay; parameters: species or system Cell membrane
Chain of Sphingosine 1-phosphate receptor 1 (P21453 whole entry): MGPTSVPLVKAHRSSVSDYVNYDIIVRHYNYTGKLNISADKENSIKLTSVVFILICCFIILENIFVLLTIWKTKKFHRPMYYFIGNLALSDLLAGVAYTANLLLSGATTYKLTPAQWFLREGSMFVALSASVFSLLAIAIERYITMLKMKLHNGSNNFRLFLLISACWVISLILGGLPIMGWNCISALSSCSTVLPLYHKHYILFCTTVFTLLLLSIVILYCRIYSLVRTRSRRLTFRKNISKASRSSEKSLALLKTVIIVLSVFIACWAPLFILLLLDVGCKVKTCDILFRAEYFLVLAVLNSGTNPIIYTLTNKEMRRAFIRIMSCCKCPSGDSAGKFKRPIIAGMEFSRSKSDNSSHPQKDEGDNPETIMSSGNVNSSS

[2] = biological target: T1, Sphingosine 1-phosphate receptor 3 (Homo sapiens, UniProt Q99500); assay: Antagonist activity at human S1P3 expressed in EDG3-Ga15-bla HEK293T cells incubated for 45 mins by scintillation counting based [35S]GTP-gamma-S binding assay relative to control; format: cell membranes, Cell membrane
T1 sequence (Q99500 whole entry): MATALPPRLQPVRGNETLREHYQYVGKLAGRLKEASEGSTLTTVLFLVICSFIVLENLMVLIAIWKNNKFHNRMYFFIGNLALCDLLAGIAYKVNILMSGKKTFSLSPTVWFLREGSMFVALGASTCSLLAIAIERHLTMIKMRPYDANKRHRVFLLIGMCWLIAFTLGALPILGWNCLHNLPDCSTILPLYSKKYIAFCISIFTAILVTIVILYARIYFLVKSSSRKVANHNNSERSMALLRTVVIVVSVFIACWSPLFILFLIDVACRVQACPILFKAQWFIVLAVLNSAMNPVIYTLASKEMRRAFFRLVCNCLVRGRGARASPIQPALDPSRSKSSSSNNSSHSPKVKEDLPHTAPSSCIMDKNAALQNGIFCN

[3] = biological target: T1, Sphingosine 1-phosphate receptor 3; assay: Agonist activity at human S1P3 expressed in EDG3-Ga15-bla HEK293T cells incubated for 45 mins by scintillation counting based [35S]GTP-gamma-S binding assay relative to control; format: cell membranes, Cell membrane
Summary of the method: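 Membranes from EDG3-Ga15-bla HEK293T cells, 3 μg protein/well, mixed with compound in 3-fold dilution series. Room temperature, 45 min. Filter capture, water washes, scintillation counting. EC50 taken at 50% of each compound's own Ymax.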

[4] = tested on: Mus musculus; assay: Induction of lymphopenia in orally dosed Balb/c mouse assessed as reduction of circulating lymphocytes measured after 24 hrs relative to control; format: functional, organism-based
Summary of the method: (§1)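 Single oral dose to Balb/c mice in PEG300 vehicle, as solution or suspension; vehicle-only group as control. Retro-orbital bleeds at 4 h and 24 h. Lymphocyte counts read on a hematology analyzer. Expressed as % reduction of circulating lymphocytes versus the vehicle group at each time. Group means, n = 3–4 per group.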

[5] = tested on: Mus musculus; assay: Induction of lymphopenia in Balb/c mouse assessed as reduction of circulating lymphocytes at 30 mg/kg, po measured after 24 hrs relative to control; format: functional; summary of the method: as §1
[6] = Drug metabolism in orally dosed Balb/c mouse assessed as phosphate metabolite to parent AUC (0-24 hrs) ratio at after 24 hrs; format: ADME, organism-based; conditions: in vivo, po
[7] = tested on: Mus musculus; assay: Induction of lymphopenia in Balb/c mouse assessed as reduction of circulating lymphocytes at 0.5 mg/kg, po measured after 4 hrs relative to control; format: functional; summary of the method: as §1
[8] = tested on: Mus musculus; assay: Induction of lymphopenia in Balb/c mouse assessed as reduction of circulating lymphocytes at 30 mg/kg, po measured after 4 hrs relative to control; format: functional; summary of the method: as §1
[9] = Unbound fraction in dog plasma; format: ADME, cell-free, Canis lupus familiaris
[10] = tested on: Mus musculus; assay: Suppression of experimental autoimmune-encephalomyelositis in MOG peptide induced C57BL/6 mouse EAE chronic model assessed as improvement in clinical scores at 0.5 mg/kg, po dosed every other day relative to control; format: functional
Summary of the method: (§2)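 C57BL/6 female mice, 6–8 weeks, n=10 per group, immunized subcutaneously with MOG35-55 emulsified 1:1 in incomplete Freund's adjuvant plus M. tuberculosis H37RA. Oral dosing from day 1, every other day or daily as stated. Clinical scores graded up to 5 (death) and averaged per group. At termination, lumbar spinal cord taken for formalin fixation and paraffin sections stained with H&E and Luxol Fast Blue. Groups compared by one-way ANOVA with Tukey post test.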

[11] = tested on: Mus musculus; assay: Induction of lymphopenia in Balb/c mouse assessed as reduction of circulating lymphocytes at 10 mg/kg, po measured after 24 hrs relative to control; format: functional; summary of the method: as §1
[12] = tested on: Mus musculus; assay: Induction of lymphopenia in Balb/c mouse assessed as reduction of circulating lymphocytes at 1 mg/kg, po measured after 4 hrs relative to control; format: functional; summary of the method: as §1
[13] = biological target: Cytochrome P450 2C9 (Homo sapiens, UniProt P11712); assay: Inhibition of CYP2C9 (unknown origin); format: ADME
Chain of Cytochrome P450 2C9 (P11712 whole entry): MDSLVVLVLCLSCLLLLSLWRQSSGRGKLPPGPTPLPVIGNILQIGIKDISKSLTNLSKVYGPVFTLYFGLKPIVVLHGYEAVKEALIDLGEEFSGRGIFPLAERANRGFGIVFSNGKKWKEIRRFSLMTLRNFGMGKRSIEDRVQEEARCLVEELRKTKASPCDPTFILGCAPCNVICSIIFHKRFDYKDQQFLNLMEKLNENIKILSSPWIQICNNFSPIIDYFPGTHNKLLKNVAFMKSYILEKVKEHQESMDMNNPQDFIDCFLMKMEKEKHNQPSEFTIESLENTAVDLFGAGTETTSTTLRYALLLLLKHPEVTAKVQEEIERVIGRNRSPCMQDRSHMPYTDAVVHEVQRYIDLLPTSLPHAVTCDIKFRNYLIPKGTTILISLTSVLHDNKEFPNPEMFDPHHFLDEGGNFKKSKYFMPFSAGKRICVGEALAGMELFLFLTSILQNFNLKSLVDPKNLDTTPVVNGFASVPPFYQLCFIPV

[14] = Unbound fraction in human plasma; format: ADME, cell-free
[15] = tested on: Mus musculus; assay: Suppression of experimental autoimmune-encephalomyelositis in MOG peptide induced C57BL/6 mouse EAE chronic model assessed as improvement in clinical scores at 0.5 to 4 mg/kg, po dosed every other day; format: functional, organism-based; conditions: dose 0.5-4 mg/kg; summary of the method: as §2
[16] = biological target: Cytochrome P450 3A4 (Homo sapiens, UniProt P08684); assay: Inhibition of CYP3A4 (unknown origin); format: ADME
Chain of Cytochrome P450 3A4 (P08684 whole entry): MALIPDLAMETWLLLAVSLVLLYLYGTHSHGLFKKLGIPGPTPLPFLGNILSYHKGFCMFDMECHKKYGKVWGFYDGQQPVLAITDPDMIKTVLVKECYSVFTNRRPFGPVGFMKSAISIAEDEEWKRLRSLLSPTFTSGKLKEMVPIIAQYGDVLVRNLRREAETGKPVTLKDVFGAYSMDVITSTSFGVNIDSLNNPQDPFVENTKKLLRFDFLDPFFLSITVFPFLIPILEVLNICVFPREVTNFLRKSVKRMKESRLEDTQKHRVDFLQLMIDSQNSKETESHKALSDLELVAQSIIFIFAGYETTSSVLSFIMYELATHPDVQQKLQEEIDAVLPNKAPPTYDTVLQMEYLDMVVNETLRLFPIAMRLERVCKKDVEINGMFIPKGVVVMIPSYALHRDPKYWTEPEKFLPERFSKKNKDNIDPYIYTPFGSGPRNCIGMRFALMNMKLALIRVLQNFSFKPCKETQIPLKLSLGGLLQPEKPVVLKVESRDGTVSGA

[17] = Half life in human liver microsomes; format: ADME, Microsome
[18] = tested on: Mus musculus; assay: Suppression of experimental autoimmune-encephalomyelositis in MOG peptide induced C57BL/6 mouse EAE chronic model assessed as reduction in central nervous system damage at 0.5 to 4 mg/kg, po dosed every other day by hematoxylin and eosin staining based histological analysis relative to control; format: functional, organism-based; conditions: dose 0.5-4 mg/kg; summary of the method: as §2
[19] = Unbound fraction in mouse plasma; format: ADME, cell-free
[20] = tested on: Mus musculus; assay: Suppression of experimental autoimmune-encephalomyelositis in MOG peptide induced C57BL/6 mouse EAE chronic model assessed as improvement in clinical scores at 4 mg/kg, po dosed every other day relative to control; format: functional; summary of the method: as §2
[21] = biological target: T2, Cytochrome P450 2C8 (Homo sapiens, UniProt P10632); assay: Inhibition of CYP2C8 (unknown origin); format: ADME
T2 sequence (P10632 whole entry): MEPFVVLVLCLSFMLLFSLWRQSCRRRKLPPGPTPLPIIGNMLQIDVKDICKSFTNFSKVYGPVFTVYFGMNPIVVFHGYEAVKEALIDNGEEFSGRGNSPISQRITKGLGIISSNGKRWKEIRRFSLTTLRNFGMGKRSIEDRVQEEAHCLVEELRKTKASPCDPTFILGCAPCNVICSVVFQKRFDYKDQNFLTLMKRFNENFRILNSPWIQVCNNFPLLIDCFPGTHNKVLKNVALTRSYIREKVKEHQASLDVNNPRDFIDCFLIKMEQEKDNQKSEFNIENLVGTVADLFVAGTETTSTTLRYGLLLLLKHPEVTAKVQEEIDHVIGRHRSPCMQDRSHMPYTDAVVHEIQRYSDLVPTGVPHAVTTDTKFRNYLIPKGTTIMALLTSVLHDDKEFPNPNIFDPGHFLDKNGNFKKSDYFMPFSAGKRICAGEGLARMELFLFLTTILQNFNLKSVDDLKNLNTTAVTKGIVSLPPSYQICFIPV

[22] = biological target: Cytochrome P450 2D6 (Homo sapiens, UniProt P10635); assay: Inhibition of CYP2D6 (unknown origin); format: ADME
Chain of Cytochrome P450 2D6 (P10635 whole entry): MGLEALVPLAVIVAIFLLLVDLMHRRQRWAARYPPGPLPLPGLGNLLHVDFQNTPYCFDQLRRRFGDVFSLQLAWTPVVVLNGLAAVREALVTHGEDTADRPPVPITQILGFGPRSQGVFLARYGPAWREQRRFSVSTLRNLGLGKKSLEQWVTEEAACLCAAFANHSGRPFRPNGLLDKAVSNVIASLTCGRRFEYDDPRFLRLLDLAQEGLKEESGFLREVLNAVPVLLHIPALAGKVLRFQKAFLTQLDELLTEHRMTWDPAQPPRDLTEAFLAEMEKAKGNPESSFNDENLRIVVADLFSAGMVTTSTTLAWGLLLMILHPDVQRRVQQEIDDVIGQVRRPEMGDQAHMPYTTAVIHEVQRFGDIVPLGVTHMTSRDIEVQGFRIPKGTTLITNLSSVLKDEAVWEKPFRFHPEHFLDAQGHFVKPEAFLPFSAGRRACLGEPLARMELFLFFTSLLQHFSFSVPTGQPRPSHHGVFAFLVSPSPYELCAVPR

[23] = Half life in monkey liver microsomes; format: ADME, Macaca mulatta, Microsome; conditions: rhesus monkey
[24] = tested on: Mus musculus; assay: Induction of lymphopenia in Balb/c mouse assessed as reduction of circulating lymphocytes at 0.5 mg/kg, po measured after 24 hrs relative to control; format: functional; summary of the method: as §1
[25] = Unbound fraction in cynomolgus monkey plasma; format: ADME, cell-free, Macaca fascicularis
[26] = biological target: Cytochrome P450 2C19 (Homo sapiens, UniProt P33261); assay: Inhibition of CYP2C19 (unknown origin); format: ADME
Chain of Cytochrome P450 2C19 (P33261 whole entry): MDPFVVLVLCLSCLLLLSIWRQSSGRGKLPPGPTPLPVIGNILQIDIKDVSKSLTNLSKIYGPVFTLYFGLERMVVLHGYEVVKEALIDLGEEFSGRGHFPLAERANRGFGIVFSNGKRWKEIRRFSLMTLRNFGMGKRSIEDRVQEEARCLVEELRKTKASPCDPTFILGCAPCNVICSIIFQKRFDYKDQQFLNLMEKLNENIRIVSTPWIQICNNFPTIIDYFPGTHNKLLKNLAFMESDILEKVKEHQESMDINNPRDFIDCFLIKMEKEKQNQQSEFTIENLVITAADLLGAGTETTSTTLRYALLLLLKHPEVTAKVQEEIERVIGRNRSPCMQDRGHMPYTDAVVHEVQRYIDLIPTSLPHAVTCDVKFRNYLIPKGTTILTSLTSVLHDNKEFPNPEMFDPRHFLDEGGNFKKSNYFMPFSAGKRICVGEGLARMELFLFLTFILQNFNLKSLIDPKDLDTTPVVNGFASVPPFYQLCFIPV

[27] = Half life in rat liver microsomes; format: ADME, Microsome
[28] = biological target: hERG (KCNH2) (Homo sapiens, UniProt Q12809); assay: Inhibition of human ERG expressed in HEK293 cells assessed as inhibition of peak tail current at 0.3 uM by patch clamp analysis; format: cell-based; conditions: HEK293 cells expressing human ERG
Chain of hERG (KCNH2) (Q12809 whole entry): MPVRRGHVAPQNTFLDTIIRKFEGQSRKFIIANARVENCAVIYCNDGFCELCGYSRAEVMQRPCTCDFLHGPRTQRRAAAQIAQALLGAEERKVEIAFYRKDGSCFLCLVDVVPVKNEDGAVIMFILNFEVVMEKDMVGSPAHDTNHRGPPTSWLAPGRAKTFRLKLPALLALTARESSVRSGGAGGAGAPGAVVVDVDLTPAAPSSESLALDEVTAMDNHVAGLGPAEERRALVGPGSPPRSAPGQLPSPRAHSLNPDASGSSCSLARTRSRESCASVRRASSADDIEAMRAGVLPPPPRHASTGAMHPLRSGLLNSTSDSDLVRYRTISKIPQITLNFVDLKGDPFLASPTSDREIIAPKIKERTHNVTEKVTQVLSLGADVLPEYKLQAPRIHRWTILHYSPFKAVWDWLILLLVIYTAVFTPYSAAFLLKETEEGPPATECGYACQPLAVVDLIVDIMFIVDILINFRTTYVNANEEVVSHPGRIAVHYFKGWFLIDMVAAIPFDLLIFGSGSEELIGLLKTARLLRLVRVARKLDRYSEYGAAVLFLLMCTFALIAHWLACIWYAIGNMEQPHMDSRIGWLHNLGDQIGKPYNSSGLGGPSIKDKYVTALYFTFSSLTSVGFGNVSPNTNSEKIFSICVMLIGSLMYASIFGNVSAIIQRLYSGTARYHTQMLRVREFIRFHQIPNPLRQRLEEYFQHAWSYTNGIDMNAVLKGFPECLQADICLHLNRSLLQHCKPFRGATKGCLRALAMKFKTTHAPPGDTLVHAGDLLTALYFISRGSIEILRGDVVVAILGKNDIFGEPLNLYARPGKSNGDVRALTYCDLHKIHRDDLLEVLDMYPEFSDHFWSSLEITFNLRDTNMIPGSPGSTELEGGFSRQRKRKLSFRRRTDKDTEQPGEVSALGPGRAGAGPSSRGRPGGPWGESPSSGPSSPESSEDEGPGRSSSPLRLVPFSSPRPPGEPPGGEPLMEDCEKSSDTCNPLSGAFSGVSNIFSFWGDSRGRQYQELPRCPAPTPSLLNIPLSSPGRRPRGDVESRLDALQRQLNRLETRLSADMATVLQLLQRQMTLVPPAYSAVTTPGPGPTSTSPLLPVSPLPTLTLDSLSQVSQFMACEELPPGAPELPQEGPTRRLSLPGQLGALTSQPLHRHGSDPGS
Summary of the method: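 Whole-cell patch clamp on HEK293 cells stably expressing the cloned hERG α subunit, in aqueous buffer pH 7.4 at room temperature. Test pulses at 0.05 Hz stepped from holding to +20 mV for 2 s. Tail currents evoked by a subsequent voltage step. Inhibition measured on peak tail current.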

[29] = Inhibition of sodium channel (unknown origin) assessed as reduction in Na+ flux; parameters: species or system Homo sapiens
[30] = Half life in mouse; format: ADME, organism-based; conditions: in vivo
[31] = tested on: Mus musculus; assay: Induction of lymphopenia in Balb/c mouse assessed as reduction of circulating lymphocytes at 10 mg/kg, po measured after 4 hrs relative to control; format: functional; summary of the method: as §1
[32] = Half life in mouse liver microsomes; format: ADME, Microsome
[33] = Unbound fraction in rat plasma; format: ADME, cell-free
[34] = tested on: Cerebellum; assay: Induction of remyelination in lysophosphatidylcholine-induced demyelination in CD1 mouse organotypic cerebellar slice at 0.01 to 10 nM incubated for 7 days by immunohistochemistry based three-dimensional brain cell culture assay; format: functional, tissue-based; conditions: dose 0.01-10 nM, time 7.0 day
Summary of the method: (§3)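 Cerebellum from P1-2 CD1 mouse pups cut into 350 μm parasagittal slices. Cultured on inserts at 36–37 °C, 5% CO2, in MEM/horse serum/EBSS/glucose medium for 13 days. Demyelination with 0.5 mg/ml LPC overnight, then 24 h in medium, then 7 days of treatment. Slices immunostained for MBP and CBD and imaged by confocal at ×40. Myelination index = CBD+MBP double-stained area divided by CBD single-stained area. ANOVA with Dunnett test.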

[35] = tested on: Cerebellum; assay: Induction of remyelination in lysophosphatidylcholine-induced demyelination in CD1 mouse organotypic cerebellar slice assessed as myelination index level at 0.01 to 10 nM incubated for 7 days by immunohistochemistry based three-dimensional brain cell culture assay (reference value: 50%); format: functional; conditions: dose 0.01-10 nM, time 7 day; summary of the method: as §3
[36] = tested on: Cerebellum; assay: Induction of remyelination in lysophosphatidylcholine-induced demyelination in CD1 mouse organotypic cerebellar slice assessed as promotion of Purkinje cell axonal remyelination at 0.01 to 10 nM incubated for 7 days by immunohistochemistry based three-dimensional brain cell culture assay; format: functional, tissue-based; conditions: dose 0.01-10 nM, time 7.0 day; summary of the method: as §3

EC50 [1]: 60 nM
IC50 [2]: > 1000 nM
EC50 [3]: > 1000 nM
EC50 [4]: 35 nM
SMILES: CCCCCC[C@H]1CCc2cc([C@H]3CC[C@](N)(COP(=O)(O)O)C3)ccc2C1

Ratio [6]: 0.57
SMILES: CCCCCC[C@H]1CCc2cc([C@H]3CC[C@](N)(CO)C3)ccc2C1
inhibition in vivo at 30 mg/kg [5]: 84%
inhibition in vivo at 0.5 mg/kg [7]: 21%
inhibition in vivo at 30 mg/kg [8]: 66%

Fu [9]: < 1%
IC50 [13]: > 20000 nM
Ratio [6]: 0.51
Fu [14]: < 1%
IC50 [16]: 19000 nM
half-life [17]: 1.78 h
Fu [19]: < 1%
IC50 [21]: 5000 nM
IC50 [22]: > 20000 nM
half-life [23]: 2 h
Fu [25]: < 1%
IC50 [26]: > 20000 nM
half-life [27]: 2 h
IC50 [29]: > 80000 nM
half-life [30]: 98 h
half-life [32]: 2 h
Fu [33]: < 1%
SMILES: CCCCCC[C@@H]1CCc2cc([C@H]3CC[C@](N)(CO)C3)ccc2C1 [BMS-986104]
inhibition in vivo at 30 mg/kg [5]: 90%
Activity [10]: 33%
inhibition in vivo at 10 mg/kg [11]: 90%
inhibition in vivo at 1 mg/kg [12]: 52%
Activity [15]: Dose-dependent effect
Activity [18]: Active
Activity [20]: 55%
inhibition in vivo at 0.5 mg/kg [24]: 68%
Activity [4]: Dose-dependent effect
inhibition in vivo at 0.5 mg/kg [7]: 52%
inhibition at 0.3 µM [28]: 36%
inhibition in vivo at 10 mg/kg [31]: 80%
inhibition in vivo at 30 mg/kg [8]: 88%

EC50 [1]: 6.4 nM
IC50 [2]: > 1000 nM
EC50 [3]: > 1000 nM
SMILES: CCCCCC[C@@H]1CCc2cc([C@H]3CC[C@](N)(COP(=O)(O)O)C3)ccc2C1
Activity [34]: Active
Activity [35]: 100%
Activity [36]: Active
